Test results: ChEMBL document CHEMBL1123827, “Alpha 2-adrenergic agonists/antagonists: the synthesis and structure-activity relationships of a series of indolin-2-yl and tetrahydroquinolin-2-yl imidazolines” (J Med Chem, 1987)

Columns and labels:
[1] = target: T1, Adrenergic receptor alpha-2 (Rattus norvegicus, UniProt P22086+P19328+P22909); experiment: The compound was evaluated for the alpha-2 adrenergic receptor activity in rat vas deferens.
T1 sequence (P22086 whole entry): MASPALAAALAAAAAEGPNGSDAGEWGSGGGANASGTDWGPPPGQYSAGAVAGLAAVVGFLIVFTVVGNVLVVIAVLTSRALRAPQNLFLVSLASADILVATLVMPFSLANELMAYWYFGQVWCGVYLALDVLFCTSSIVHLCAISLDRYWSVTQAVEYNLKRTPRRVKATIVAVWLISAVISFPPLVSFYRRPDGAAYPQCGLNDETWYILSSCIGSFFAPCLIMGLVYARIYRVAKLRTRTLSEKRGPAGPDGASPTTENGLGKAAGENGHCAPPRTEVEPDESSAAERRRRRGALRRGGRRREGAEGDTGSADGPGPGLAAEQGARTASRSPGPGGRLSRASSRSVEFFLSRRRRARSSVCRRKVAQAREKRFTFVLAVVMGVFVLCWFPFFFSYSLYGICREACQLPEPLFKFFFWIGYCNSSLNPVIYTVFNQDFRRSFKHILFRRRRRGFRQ
T1 sequence (P19328 whole entry): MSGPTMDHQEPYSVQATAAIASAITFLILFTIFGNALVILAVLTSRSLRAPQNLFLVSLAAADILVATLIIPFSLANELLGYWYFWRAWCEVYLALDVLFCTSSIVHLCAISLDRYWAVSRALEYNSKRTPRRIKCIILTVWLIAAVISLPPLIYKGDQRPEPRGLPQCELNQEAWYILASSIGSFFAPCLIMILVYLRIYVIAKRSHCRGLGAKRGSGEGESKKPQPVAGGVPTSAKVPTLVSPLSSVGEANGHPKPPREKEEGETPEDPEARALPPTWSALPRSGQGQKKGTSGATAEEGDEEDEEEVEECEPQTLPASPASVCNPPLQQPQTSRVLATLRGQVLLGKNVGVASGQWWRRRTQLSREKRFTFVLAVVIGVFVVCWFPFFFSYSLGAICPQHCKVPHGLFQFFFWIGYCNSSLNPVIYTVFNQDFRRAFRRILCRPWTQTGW
T1 sequence (P22909 whole entry): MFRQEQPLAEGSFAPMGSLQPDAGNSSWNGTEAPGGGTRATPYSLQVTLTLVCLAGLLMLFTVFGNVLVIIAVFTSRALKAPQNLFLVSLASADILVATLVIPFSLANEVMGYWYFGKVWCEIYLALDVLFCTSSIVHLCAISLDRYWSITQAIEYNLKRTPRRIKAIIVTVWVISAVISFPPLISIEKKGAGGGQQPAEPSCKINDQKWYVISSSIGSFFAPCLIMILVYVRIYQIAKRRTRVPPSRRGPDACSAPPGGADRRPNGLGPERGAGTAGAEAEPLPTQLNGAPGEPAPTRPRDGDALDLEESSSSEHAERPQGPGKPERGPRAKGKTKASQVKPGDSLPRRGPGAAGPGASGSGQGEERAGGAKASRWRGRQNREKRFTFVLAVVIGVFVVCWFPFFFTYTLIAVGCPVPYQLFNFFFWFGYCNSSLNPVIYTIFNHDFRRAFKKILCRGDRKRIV
Summary of the method: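 Isolated vasa deferentia from Sprague-Dawley rats (180–250 g) mounted between platinum ring electrodes at 1 g resting tension in oxygenated Krebs at 37 °C. Single-pulse electrical stimulation (1 ms, 0.15 Hz, lowest voltage giving maximal contraction); inhibition of twitch contractions gives IC50 for agonists. Mean of at least three experiments, separate animals.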

[2] = target: T1, Adrenergic receptor alpha-2; experiment: Binding affinity against alpha-2 adrenergic receptor was determined by the displacement of [3H]clonidine from rat brain cortical membranes; format: cell membranes, Membrane

IC50 [1]: 179 nM
Ki [2]: 13.2 nM
Structure (SMILES): CSC[C@@]1(C2=NCCN2)Cc2ccccc2N1C
